Results published in ChEMBL document CHEMBL1141097, “Indole-3-acetic acid antagonists of the prostaglandin D2 receptor CRTH2” (J Med Chem, 2005).

Key:
[1] = target: T1, Prostaglandin D2 receptor (Homo sapiens, UniProt Q13258); experiment: Binding affinity towards human DP receptor expressed in CHO cells; format: cell-based
T1 sequence (Q13258 whole entry): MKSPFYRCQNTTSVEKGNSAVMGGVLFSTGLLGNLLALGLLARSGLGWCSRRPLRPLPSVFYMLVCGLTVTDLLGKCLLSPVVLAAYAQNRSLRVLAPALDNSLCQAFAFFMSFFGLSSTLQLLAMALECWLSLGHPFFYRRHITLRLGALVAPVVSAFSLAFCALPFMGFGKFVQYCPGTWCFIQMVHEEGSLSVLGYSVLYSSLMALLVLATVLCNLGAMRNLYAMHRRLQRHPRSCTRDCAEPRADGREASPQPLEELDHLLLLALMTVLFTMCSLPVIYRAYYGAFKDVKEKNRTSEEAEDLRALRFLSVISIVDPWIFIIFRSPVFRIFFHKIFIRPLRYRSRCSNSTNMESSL
In short: (§1)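 Radioligand binding on membranes from CHO cells expressing recombinant human CRTH2 or human DP receptor, reported as Ki.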

[2] = target: T2, Prostaglandin D2 receptor 2 (Homo sapiens, UniProt Q9Y5Y4); experiment: Binding affinity towards human CRTH2 receptor expressed in CHO cells; format: cell-based; in short: as §1
T2 sequence (Q9Y5Y4 whole entry): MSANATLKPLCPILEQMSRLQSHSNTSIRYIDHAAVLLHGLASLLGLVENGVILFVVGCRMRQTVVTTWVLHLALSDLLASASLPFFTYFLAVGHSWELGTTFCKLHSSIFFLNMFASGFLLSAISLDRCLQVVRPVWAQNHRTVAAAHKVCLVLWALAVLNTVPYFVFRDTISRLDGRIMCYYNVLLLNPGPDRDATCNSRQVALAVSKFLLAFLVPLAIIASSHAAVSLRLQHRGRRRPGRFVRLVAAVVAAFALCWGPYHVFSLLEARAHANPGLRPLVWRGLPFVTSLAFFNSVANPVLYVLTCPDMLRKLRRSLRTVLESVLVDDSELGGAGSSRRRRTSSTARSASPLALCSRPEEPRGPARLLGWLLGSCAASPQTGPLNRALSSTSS

[3] = target: T2, Prostaglandin D2 receptor 2; experiment: Concentration required to inhibit PGD-2 (10 nM) stimulated [Ca2+] flux in CHO cells expressing human CRTH2 receptor; format: cell-based
In short: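 CHO cells expressing human CRTH2 were stimulated with 10 nM PGD2 and calcium mobilization was read. Inhibition is expressed as IC50. Antagonism was also tested by parallel shifts of the PGD2 dose–response curve with increasing antagonist (pA2).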

[4] = target: T2, Prostaglandin D2 receptor 2; experiment: Binding affinity towards human CRTH2 receptor expressed in CHO cells; range 25 nM to 8 uM; format: cell-based
[5] = target: T2, Prostaglandin D2 receptor 2; experiment: In vitro agonist potency towards human CRTH2 receptor expressed in CHO cells; range 15 to 50 nM
[6] = Oral bioavailability upon p.o. dose of 10 mg/kg in rats; format: ADME, organism-based; conditions: rat, in vivo
[7] = Area under curve for the compound upon i.v. dose of 1 mg/kg in rats; format: ADME, organism-based; set-up: dose 1 mg/kg, route intravenous; conditions: rat, in vivo, iv
In short: (§2)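 Rats given a single dose, 1 mg/kg intravenous or 10 mg/kg oral, then sampled for plasma levels. Cmax, Tmax and AUCinf come from the plasma concentration–time profile.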

[8] = Area under curve for the compound upon p.o. dose of 10 mg/kg in rats; format: ADME, organism-based; set-up: dose 10 mg/kg, route oral; conditions: rat, in vivo, po; in short: as §2
[9] = Time taken by the compound to reach its maximum concentration in plasma upon p.o. dose of 10 mg/kg in rats; format: ADME, organism-based; set-up: dose 10 mg/kg, route oral; conditions: rat, po; in short: as §2
[10] = Maximum plasma concentration upon i.v. dose of 1 mg/kg in rats; format: ADME, organism-based; set-up: dose 1 mg/kg, route intravenous; conditions: rat, iv; in short: as §2
[11] = Maximum plasma concentration upon p.o. dose of 10 mg/kg in rats; format: ADME, organism-based; set-up: dose 10 mg/kg, route oral; conditions: rat, po; in short: as §2

SMILES	Ki [1] [nM]	Ki [2] [nM]	IC50 [3] [nM]	other results
CSc1ccc(C=C2C(C)=C(CC(=O)O)c3cc(F)ccc32)cc1 [SULINDAC SULFIDE]	–	3500	–	–
COc1ccc2c(c1)c(CC(=O)O)c(C)n2C(=O)c1ccc(Cl)cc1 [INDOMETHACIN]	–	–	–	Ki [4]: 8000 nM; EC50 [5]: 50 nM
CCCCS(=O)(=O)n1c(C)c(CC(=O)O)c2cc(F)ccc21	> 10000	634	842	–
COc1ccc(S(=O)(=O)n2c(C)c(CC(=O)O)c3cc(F)ccc32)cc1	7710	299	318	–
Cc1ccc(S(=O)(=O)n2c(C)c(CC(=O)O)c3cc(F)ccc32)cc1	> 10000	457	2180	–
Cc1c(CC(=O)O)c2cc(F)ccc2n1S(=O)(=O)c1ccc(Cl)cc1	8460	29	26	–
Cc1c(CC(=O)O)c2cc(F)ccc2n1S(=O)(=O)c1ccc(S(C)(=O)=O)cc1	> 10000	68	158	bioavailability [6]: 56%; AUC [7]: 619 ng·h/mL; AUC [8]: 3480 ng·h/mL; Tmax [9]: 1.8 h; Cmax [10]: 1800 ng/mL; Cmax [11]: 332 ng/mL

Further lines, with some results ahead:

Ki [1] [nM]	Ki [2] [nM]	IC50 [3] [nM]	SMILES	other results
> 10000	2980	> 10000	Cc1nc(S(=O)(=O)n2c(C)c(CC(=O)O)c3cc(F)ccc32)cn1C	–
–	0.8	–	O=C(O)C[C@@H]1CCn2c1c(Sc1ccc(Cl)cc1)c1ccc(F)cc12	–
6890	225	639	Cc1c(CC(=O)O)c2cc(F)ccc2n1S(=O)(=O)c1cccc(F)c1	–
> 10000	71	158	Cc1c(CC(=O)O)c2cc(F)ccc2n1S(=O)(=O)c1ccc(F)cc1	–
1870	19	44	Cc1c(CC(=O)O)c2cc(F)ccc2n1S(=O)(=O)c1cc(Cl)ccc1Cl	–
4860	250	987	Cc1c(CC(=O)O)c2cc(F)ccc2n1S(=O)(=O)c1ccccc1	–
